KCNQ1 act = potentiates or activates the human KCNQ1 potassium channel | P51787 | CHO-K1 KCNQ1, thallium flux FluxOR fluorescence; stronger effect = higher value | B-score at 10 µM | 310,000 compounds, 0.35% hits;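 active = fluorescence ratio B-score, a plate-corrected score, at least three library SD, with initial intensity B-score within 5 SD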
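Material: CHO-K1 cells stably expressing KCNQ1. Medium: assay buffer for compound exposure, DMSO matched across wells. Reagent: K+/Tl+ depolarizing stimulus. Compound dosing: single-concentration screen. Times: 37 °C overnight plating, 90-min dark dye load, 20-min compound pretreatment. Technique: FluxOR Tl+ flux fluorescence.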
KCNK9 inh = human KCNK9 channel inhibition; 310,000 compounds, 1.2% hits; B-score at 10 µM; HEK293 KCNK9, FluxOR thallium flux fluorescence; stronger effect = lower value;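 active = ratio B-score over 3 SD below the library mean, with starting fluorescence within 5 SD of its mean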;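 also: negative B-score means less thallium flux so channel inhibition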
KCNK3 inh = human KCNK3 channel inhibition, primary screen. CHO-KCNK3 thallium flux, FluxOR fluorescence; stronger effect = lower value. B-score at 10 µM. 340,000 compounds, 0.84% hits. AID 602410;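 active = B-score under library mean minus 4 SD, starting fluorescence ratio at most library mean plus 5 SD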;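 also: more negative B-score means stronger inhibition of thallium flux through KCNK3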
Kir21 block = inhibitors of mouse Kir2.1 inward-rectifier potassium channel; HEK293-Kir2.1, FluxOR thallium flux fluorescence; stronger effect = lower value; B-score at 10 µM; 310,000 compounds, 0.85% hits; AID 1672;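 active = fluorescence ratio B-score at or below minus 3 SD of library scores, with starting-brightness B-score within 2 SD, cut at about -4.2 in these data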;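 also: channel flux triggered by added potassium and thallium sulfate stimulus; B-score of peak minus minimum fluorescence over baseline after thallium stimulus; more negative B-score means stronger Kir2.1 block with less thallium influx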
KCNQ1 block = inhibitors of human KCNQ1 potassium channel; B-score at 10 µM; CHO-K1 KCNQ1, FluxOR thallium flux fluorescence; stronger effect = higher value; P51787; 310,000 compounds, 1.3% hits;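 active = compounds whose thallium flux B-score, printed positive for inhibition, exceeds three library SD while starting fluorescence stays within three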;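 also: channel opened by potassium depolarization with thallium stimulus after 20 min compound exposure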
hERG rescue = shields human hERG channel from block by proarrhythmic agents; AID 1511; 310,000 compounds, 0.51% hits; CHO-hERG, FluxOR thallium flux, dofetilide IC70 present; Q12809; activation (rescue from dofetilide block), less the hit threshold, % at 10 µM;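 active = activation above the mean of controls blocked by dofetilide plus 5 SD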;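 also: thallium influx through hERG after potassium depolarization seen as dye fluorescence rise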
KCNQ1 block val = reconfirmed blocker of the human KCNQ1 potassium channel; KCNQ1 cell line, FluxOR thallium flux fluorescence; shares compounds with KCNQ1 block; inhibition, % at 10 µM; 1,600 compounds, 93% hits;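 active = primary screen active, with duplicate mean exceeding buffer control mean plus 3 SD of buffer wells, cut at about 28% in these data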;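 also: 0% = buffer control ratio and 100% = XE991 inhibitor control ratio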
CHO KCNQ1 ctr = counter-screen for KCNQ1 inhibitors: effect in parental CHO cells; 1,600 compounds, 21% hits; shares compounds with KCNQ1 block; fluorescence ratio (Tl flux) at 10 µM; parental CHO-K1, FluxOR thallium flux fluorescence ratio; stronger effect = lower value; zero means no signal rise above baseline;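 active = mean of duplicate thallium-flux fluorescence ratios in parental host cells more than 5 SD below the buffer control mean, cut at about 0.38 in these data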;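 also: ratio is peak minus minimum fluorescence divided by baseline fluorescence; actives read low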
KCNQ1 ephys val = confirmation of human KCNQ1 potassium channel inhibitors by electrophysiology; 490 compounds, 20% hits; AID 624120; calls only at 10 µM; KCNQ1-CHO cells, automated patch clamp current; shares compounds with KCNQ1 block;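 active = KCNQ1 current drop exceeding 3 SD of negative control wells, seen in both duplicate runs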;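 also: steady state current during a 2 s step from -80 to +40 mV; negative values mean current inhibition and positive values mean potentiation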
KCNQ2 spec = selectivity of KCNQ1 inhibitors: inhibition of rat KCNQ2 channel. 1,600 compounds, 71% hits. AID 651746. KCNQ2 cells, FluxOR thallium flux fluorescence. shares compounds with KCNQ1 block. inhibition, % at 10 µM;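 active = mean percent inhibition of the KCNQ2 thallium signal more than 5 SD above the buffer-only control wells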;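 also: KCNQ2 expressed in CHO cells; 0% = buffer control wells and 100% = XE-991 inhibitor control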
Target sequence (O88943 whole entry, looked up): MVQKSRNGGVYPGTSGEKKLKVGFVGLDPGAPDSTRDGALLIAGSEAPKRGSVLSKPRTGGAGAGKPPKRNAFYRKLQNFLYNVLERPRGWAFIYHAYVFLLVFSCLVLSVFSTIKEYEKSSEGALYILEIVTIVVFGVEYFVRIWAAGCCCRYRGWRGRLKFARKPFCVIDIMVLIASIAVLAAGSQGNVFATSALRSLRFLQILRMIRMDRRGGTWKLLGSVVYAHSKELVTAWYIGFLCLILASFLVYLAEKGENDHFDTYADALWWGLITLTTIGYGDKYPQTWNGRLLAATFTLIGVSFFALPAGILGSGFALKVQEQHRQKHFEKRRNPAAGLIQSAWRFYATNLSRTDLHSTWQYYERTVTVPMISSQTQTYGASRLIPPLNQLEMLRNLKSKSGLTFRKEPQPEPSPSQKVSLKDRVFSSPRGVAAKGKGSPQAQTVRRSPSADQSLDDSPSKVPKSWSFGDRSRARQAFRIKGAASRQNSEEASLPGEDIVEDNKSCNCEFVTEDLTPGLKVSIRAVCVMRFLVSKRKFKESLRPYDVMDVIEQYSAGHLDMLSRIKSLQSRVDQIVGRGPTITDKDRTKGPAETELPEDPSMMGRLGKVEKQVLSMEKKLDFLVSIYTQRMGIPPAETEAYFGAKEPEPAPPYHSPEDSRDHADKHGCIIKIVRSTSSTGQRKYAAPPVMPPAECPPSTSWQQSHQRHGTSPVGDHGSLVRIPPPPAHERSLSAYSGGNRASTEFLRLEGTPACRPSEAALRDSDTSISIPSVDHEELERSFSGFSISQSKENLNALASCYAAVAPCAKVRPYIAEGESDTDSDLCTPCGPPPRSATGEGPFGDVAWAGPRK
KCNQ1 KCNE1 spec = selectivity of KCNQ1 inhibitors: inhibition of human KCNQ1/KCNE1 channel. shares compounds with KCNQ1 block. KCNQ1/KCNE1 cells, FluxOR thallium flux fluorescence. inhibition, % at 10 µM. 1,600 compounds, 77% hits. AID 652147;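 active = mean percent inhibition of duplicate wells above the buffer-only control mean plus 3 SD of those controls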;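 also: 0% = buffer only wells and 100% = XE-991 inhibitor control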
KCNK9 block conf = confirmation of human KCNK9 potassium channel inhibitors; shares compounds with KCNK9 inh; HEK293 KCNK9 cells, FluxOR thallium flux fluorescence; inhibition, % at 10 µM; 4,900 compounds, 43% hits; AID 492992;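 active = thallium signal inhibited by more than 5 SD of the compound-free buffer control wells, on both duplicate plates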;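 also: 0% = assay buffer control wells without compound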
Kir2-1 spec = tests whether KCNK9 modulators also affect mouse Kir2.1 | Kir2.1 cells, FluxOR thallium flux fluorescence | AID 492993 | 4,900 compounds, 4% hits | inhibition, % at 10 µM | shares compounds with KCNK9 inh;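 active = thallium signal drop more than 5 SD beyond the mean of the no-compound control wells, seen in both duplicate plates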;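 also: signal is fluorescence rise after thallium addition divided by baseline fluorescence; plate controls were assay buffer only for no effect and full block by chlorpromazine control for full effect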
HEK293 Tl ctr = second counter-screen for KCNK9 modulators: effect in non-induced cells | shares compounds with KCNK9 inh | non-induced KCNK9-HEK293, FluxOR thallium flux | inhibition, % at 10 µM | 4,900 compounds, 40% hits;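 active = thallium signal drop beyond 5 SD of the untreated control mean, on both duplicate plates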;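 also: plate controls were buffer only IC0 wells for no effect and SID17386958 at its maximal inhibitory level for full effect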
KCNK3 confirm = confirmation of human KCNK3 two-pore domain potassium channel inhibitors | ratio percent of control, % at 10 µM | shares compounds with KCNK3 inh | CHO-KCNK3 thallium flux, FluxOR fluorescence; 0% buffer, 100% carvedilol maximal block | AID 651638 | 2,400 compounds, 99% hits;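 active = ratio percent of control, averaged over triplicates, above buffer control mean plus 5 SD, cut at about 64% in these data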;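 also: ratio is the fluorescence rise from min to max over baseline after thallium stimulus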
KCNK3 noninduced = activity in cells without induced KCNK3 expression. thallium flux ratio (lower = more inhibition) at 10 µM. non-induced KCNK3 parental cells, FluxOR thallium flux; stronger effect = lower value. 2,400 compounds, 40% hits. shares compounds with KCNK3 inh;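 active = thallium flux ratio, averaged over three wells, more than 5 SD below the buffer control mean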;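 also: host cells are CHO cells without KCNK3 induction; ratio is peak minus trough fluorescence over baseline then normalized to buffer controls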
Numbers without * were called inactive; i = inactive; . = no result shown; + = active, no number. A selection: hits, their analogues and other compounds. The true share with any hit is near 3.7%.

SMILES	KCNQ1 act	KCNK9 inh	KCNK3 inh	Kir21 block	KCNQ1 block	hERG rescue	KCNQ1 block val	CHO KCNQ1 ctr	KCNQ2 spec	KCNQ1 KCNE1 spec	KCNK3 confirm	KCNK3 noninduced	others
Clc1ccc(/C=C/c2nc3ccccc3[nH]2)c(Cl)c1	i	i	-11.1*	0.03	14*	-17.4	112.5*	0.322*	107.3%*	76.0%*	115.0*	0.1*
O=c1c2c3c(sc2n(CCN2CCCCC2)c(=O)n1Cc1ccco1)CCCCC3	i	i	i	4.36e-16	i	-14.3	.	.	.	.	.	.	KCNK9 block conf=i;Kir2-1 spec=i;HEK293 Tl ctr=i
Cc1cccc2sc(NC(=O)C3c4ccccc4Oc4ccccc43)nc12	i	-10.4*	-10.4*	-0.49	13*	-13.2	112.0*	0.45	76.0%*	144.0%*	129.7*	0.146*	KCNQ1 ephys val=i;KCNK9 block conf=44.0%*;Kir2-1 spec=i;HEK293 Tl ctr=40.5%*
CCOC(=O)C1CCN(c2c(C(=O)c3ccccc3)cnc3ccc(CC)cc23)CC1	i	-11.1*	-11.6*	1.09	7*	-7.0	134.5*	0.395	128.3%*	192.5%*	109.7*	i	KCNK9 block conf=28.0%*;Kir2-1 spec=i;HEK293 Tl ctr=33.5%*
CC(=O)N1N=C(c2ccc(C)cc2)OC1c1ccc(C)cc1 (stereo unspecified)	i	i	i	-0.42	i	-7.2	.	.	.	.	.	.
CCC(C)c1ccc(NC(=S)NCc2cccs2)cc1 (stereo unspecified)	i	i	-9.51*	-1.51	7*	-12.1	90.0*	0.508	61.3%*	95.0%*	110.7*	i	KCNQ1 ephys val=+
CCOC(=O)N1CCC(n2c(SCC(=O)Nc3ccccc3OC)nc3ccccc3c2=O)CC1	i	i	-8.91*	0.64	6*	-7.9	82.0*	0.379*	109.0%*	136.0%*	109.7*	0.151*	KCNK9 block conf=i;Kir2-1 spec=i;HEK293 Tl ctr=i
COc1cc(N=c2ssnc2Cl)cc(OC)c1	i	i	i	-3.42	i	-16.8	.	.	.	.	.	.	KCNK9 block conf=i;Kir2-1 spec=i;HEK293 Tl ctr=i
Cc1ccc(N2C(=O)CC(Cc3cc(C)cc(C)c3)C2=O)cc1 (stereo unspecified)	i	i	i	1.06	i	-11.6	.	.	.	.	.	.
O=C1CCCc2nc(N3CCN(C(c4ccccc4)c4ccccc4)CC3)ncc21	i	i	-8.76*	-0.24	8*	-9.5	96.5*	0.445	108.0%*	165.0%*	119.3*	0.145*	KCNQ1 ephys val=i
COc1ccc(S(=O)(=O)Nc2ccc3c(c2)C(=O)N([C@H](C)CO)C[C@H](C)[C@@H](CN(C)S(=O)(=O)c2c(C)noc2C)O3)cc1	.	.	i	.	.	.	.	.	.	.	.	.
CCC(C)Nc1nc(OCC(F)(F)F)nc(OCC(F)(F)F)n1 (stereo unspecified)	i	i	i	-0.54	i	-7.0	.	.	.	.	.	.
CCOC(=O)N1CCN(Cc2c(F)cccc2Cl)CC1	i	i	i	-0.29	i	-7.8	.	.	.	.	.	.
COc1cc(CC(=O)Nc2cc(S(=O)(=O)N3CCOCC3)ccc2N2CCCC2)cc(OC)c1OC	.	.	i	.	.	.	.	.	.	.	.	.
CC(=O)N1c2c(cc(Br)cc2S(=O)(=O)NCc2cccnc2)CC1C (stereo unspecified)	i	i	i	0.85	i	-3.4	.	.	.	.	.	.
Cc1cc(C)n(-c2cc(C(C)(C)C)nc3c(-c4ccccc4)cnn23)n1	i	i	-12.6*	-0.65	8*	-8.3	85.0*	0.499	i	113.5%*	108.0*	i
CCOc1ccccc1NC(=O)c1cccc(NC(=O)C(C)C)c1	i	i	i	-0.62	i	-16.8	.	.	.	.	.	.
N#C/C(=C\c1cn[nH]c1-c1ccccc1)C(=O)NC1CCCCCC1	i	i	i	1.11	i	-8.3	.	.	.	.	.	.	KCNK9 block conf=i;Kir2-1 spec=i;HEK293 Tl ctr=i
Cc1cc(C)n(C(=O)c2ccc(C)c(Br)c2)n1	i	i	i	-0.6	i	-6.7	.	.	.	.	.	.	KCNK9 block conf=i;Kir2-1 spec=i;HEK293 Tl ctr=i
O=C(Nc1ccc(OC(F)F)c(Cl)c1)c1cccc(OC(F)F)c1	i	-11.6*	-11*	0.7	12*	-28.9	105.5*	0.521	i	43.0%*	120.0*	i	KCNQ1 ephys val=+;KCNK9 block conf=54.5%*;Kir2-1 spec=i;HEK293 Tl ctr=i
CC1C(=O)N(Cc2ccccc2F)c2ccccc2N1C(=O)c1c(F)cccc1F (stereo unspecified)	i	-7.67*	-9.02*	0.01	15*	-18.8	58.0*	0.443	78.3%*	50.5%*	87.0*	i
Cc1ccc(N/C(N)=N/c2nc(C)cc(N3CCCCC3)n2)c(C)c1	i	i	-11.6*	-2.85	10*	-22.8	91.0*	0.414	89.7%*	51.0%*	116.3*	i	KCNQ1 ephys val=+
O=C(NCc1cccc(Cl)c1)c1cc(COc2ccc3ncccc3c2)on1	i	i	-13.2*	-0.11	13*	-11.9	93.0*	0.333*	99.7%*	+	126.0*	i
CCc1nc(Nc2cc(OC)ccc2OC)c2oc3ccccc3c2n1	i	i	i	1.92	i	-0.6	.	.	.	.	.	.
COc1cccc(C(=O)C2CCCN(Cc3cccc(-n4cccn4)c3)C2)c1 (stereo unspecified)	i	i	i	-1.14	i	-14.3	.	.	.	.	.	.	KCNK9 block conf=i;Kir2-1 spec=i;HEK293 Tl ctr=i
CC(Cc1cccs1)NC(=O)Nc1cccc(Cl)c1 (stereo unspecified)	i	-18.4*	-11.2*	0.77	9*	-6.6	127.0*	0.541	i	71.0%*	108.7*	i	KCNQ1 ephys val=+;KCNK9 block conf=53.0%*;Kir2-1 spec=i;HEK293 Tl ctr=31.5%*
